In ChEMBL document CHEMBL6177935, “Design and synthesis of novel multi-target tetrabromophthalimides as CBS and Topo-II inhibitors and DNA intercalators” (RSC Med Chem, 2024):
pIC50: −log10 of the molar value. Converted amounts (≈) assume the structure as drawn. The source made the active and inactive calls. The rule behind the calls is not given here.

Columns and labels:
HNO 97 cell line = assay: (§1) Growth inhibition of human HNO 97 cells at 100 ug/ml measured after 48 hrs by SRB assay relative to control; type: functional; conditions: dose 100.0 µg/ml, pooled result: one value given for 15 cell lines, strains, targets or settings
Procedure, shortened: (§2)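 SRB screen on fifteen human cancer lines. Cells seeded at 3×10^3 per well and left 24 h to attach. A single concentration of 100 µg/mL was tested in triplicate wells for 48 h, with 1% v/v DMSO as vehicle control. Cells fixed in 20% TCA, stained with 0.4% SRB and read at 570 nm. Survival fraction = OD treated/OD control.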

HN = assay: Growth inhibition of human HN cells at 100 ug/ml measured after 48 hrs by SRB assay relative to control; type: functional; conditions: dose 100.0 µg/ml, pooled result: one value given for 15 cell lines, strains, targets or settings; procedure, shortened: as §2
MCF7 = assay: Growth inhibition of human MCF7 cells at 100 ug/ml measured after 48 hrs by SRB assay relative to control; type: functional; conditions: dose 100.0 µg/ml, pooled result: one value given for 15 cell lines, strains, targets or settings; procedure, shortened: as §2
MDA-MB-468 [1] = assay: Growth inhibition of human MDA-MB-468 cells at 100 ug/ml measured after 48 hrs by SRB assay relative to control; type: functional; conditions: dose 100.0 µg/ml, pooled result: one value given for 15 cell lines, strains, targets or settings; procedure, shortened: as §2
Caco-2 = assay: Growth inhibition of human Caco-2 cells at 100 ug/ml measured after 48 hrs by SRB assay relative to control; type: functional; conditions: dose 100.0 µg/ml, pooled result: one value given for 15 cell lines, strains, targets or settings; procedure, shortened: as §2
HCT-116 = assay: Growth inhibition of human HCT-116 cells at 100 ug/ml measured after 48 hrs by SRB assay relative to control; type: functional; conditions: dose 100.0 µg/ml, pooled result: one value given for 15 cell lines, strains, targets or settings; procedure, shortened: as §2
HEp-2 = assay: Growth inhibition of human HEp-2 cells at 100 ug/ml measured after 48 hrs by SRB assay relative to control; type: functional; conditions: dose 100.0 µg/ml, pooled result: one value given for 15 cell lines, strains, targets or settings; procedure, shortened: as §2
HepG2 = assay: Growth inhibition of human HepG2 cells at 100 ug/ml measured after 48 hrs by SRB assay relative to control; type: functional; conditions: dose 100.0 µg/ml, pooled result: one value given for 15 cell lines, strains, targets or settings; procedure, shortened: as §2
A-431 [2] = assay: Growth inhibition of human A-431 cells at 100 ug/ml measured after 48 hrs by SRB assay relative to control; type: functional; conditions: dose 100.0 µg/ml, pooled result: one value given for 15 cell lines, strains, targets or settings; procedure, shortened: as §2
A-375 = assay: Growth inhibition of human A-375 cells at 100 ug/ml measured after 48 hrs by SRB assay relative to control; type: functional; conditions: dose 100.0 µg/ml, pooled result: one value given for 15 cell lines, strains, targets or settings; procedure, shortened: as §2
NCI-H1299 = assay: Growth inhibition of human NCI-H1299 cells at 100 ug/ml measured after 48 hrs by SRB assay relative to control; type: functional; conditions: dose 100.0 µg/ml, pooled result: one value given for 15 cell lines, strains, targets or settings; procedure, shortened: as §2
A549 = assay: Growth inhibition of human A549 cells at 100 ug/ml measured after 48 hrs by SRB assay relative to control; type: functional; conditions: dose 100.0 µg/ml, pooled result: one value given for 15 cell lines, strains, targets or settings; procedure, shortened: as §2
PC-3 [3] = assay: Growth inhibition of human PC-3 cells at 100 ug/ml measured after 48 hrs by SRB assay relative to control; type: functional; conditions: dose 100.0 µg/ml, pooled result: one value given for 15 cell lines, strains, targets or settings; procedure, shortened: as §2
FaDu [4] = assay: Growth inhibition of human FaDu cells at 100 ug/ml measured after 48 hrs by SRB assay relative to control; type: functional; conditions: dose 100.0 µg/ml, pooled result: one value given for 15 cell lines, strains, targets or settings; procedure, shortened: as §2
HeLa [5] = assay: Growth inhibition of human HeLa cells at 100 ug/ml measured after 48 hrs by SRB assay relative to control; type: functional; conditions: dose 100.0 µg/ml, pooled result: one value given for 15 cell lines, strains, targets or settings; procedure, shortened: as §2
MDA-MB-468 [6] = assay: Growth inhibition of human MDA-MB-468 cells measured after 48 hrs by SRB assay; type: functional, cell-based; conditions: MDA-MB-468, 48 h
Procedure, shortened: (§3)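 SRB assay. Cells seeded at 3×10^3 per well and attached 24 h, then exposed for 48 h to 12.5, 25, 50 and 62.5 µg/mL in triplicate wells, with 1% v/v DMSO vehicle. Cells fixed in 20% TCA, stained with 0.4% SRB and read at 570 nm. Survival fraction = OD treated/OD control, and IC50 taken from a sigmoidal dose-response fit.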

FaDu [7] = assay: Growth inhibition of human FaDu cells measured after 48 hrs by SRB assay; type: functional, cell-based; procedure, shortened: as §3
A-431 [8] = assay: Growth inhibition of human A-431 cells measured after 48 hrs by SRB assay; type: functional, cell-based; procedure, shortened: as §3
PC-3 [9] = assay: Growth inhibition of human PC-3 cells measured after 48 hrs by SRB assay; type: functional, cell-based; procedure, shortened: as §3
HeLa [10] = assay: Growth inhibition of human HeLa cells measured after 48 hrs by SRB assay; type: functional, cell-based; procedure, shortened: as §3
MDA-MB-468 [11] = assay: Induction of apoptosis in human MDA-MB-468 cells assessed as upregulation of caspase-3 expression measured after 1 hr by ELISA relative to control; type: functional
Procedure, shortened: (§4)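 Sandwich ELISA with wells precoated with capture antibody. Samples and standards (7-point curve) incubated 1 h at 37 °C, then biotin detection antibody 1 h at 37 °C, then avidin-HRP 30 min at 37 °C, with washes between steps. TMB added for 10-20 min at 37 °C in the dark, stopped with sulphuric acid and read at 450 nm. Duplicate readings averaged and zero standard subtracted.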

MDA-MB-468 [12] = assay: Induction of apoptosis in human MDA-MB-468 cells assessed as upregulation of caspase-7 expression measured after 1 hr by ELISA relative to control; type: functional; procedure, shortened: as §4
MDA-MB-468 [13] = assay: Induction of apoptosis in human MDA-MB-468 cells assessed as upregulation of caspase-8 expression measured after 1 hr by ELISA relative to control; type: functional; procedure, shortened: as §4
MDA-MB-468 [14] = assay: Induction of apoptosis in human MDA-MB-468 cells assessed as upregulation of caspase-9 expression measured after 1 hr by ELISA relative to control; type: functional; procedure, shortened: as §4
MDA-MB-468 [15] = assay: Induction of apoptosis in human MDA-MB-468 cells assessed as upregulation of Bax expression measured after 1 hr by ELISA relative to control; type: functional; procedure, shortened: as §4
MDA-MB-468 [16] = assay: Induction of apoptosis in human MDA-MB-468 cells assessed as upregulation of p53 expression measured after 1 hr by ELISA relative to control; type: functional; procedure, shortened: as §4
MDA-MB-468 [17] = assay: Induction of apoptosis in human MDA-MB-468 cells assessed as down regulation of MMP2 expression measured after 1 hr by ELISA relative to control; type: functional; procedure, shortened: as §4
MDA-MB-468 [18] = assay: Induction of apoptosis in human MDA-MB-468 cells assessed as down regulation of MMP9 expression measured after 1 hr by ELISA relative to control; type: functional; procedure, shortened: as §4
MDA-MB-468 [19] = assay: Induction of apoptosis in human MDA-MB-468 cells assessed as down regulation of BCL-2 expression measured after 1 hr by ELISA relative to control; type: functional; procedure, shortened: as §4
Tubulin = assay: (§5) Inhibition of [3H]-colchicine binding to biotinylated-tubulin (unknown origin) measured after 45 mins by scintillation counting analysis; type: protein-complex assay, Homo sapiens
Procedure, shortened: (§6)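 Scintillation proximity assay run at 37 °C. Incubated 45 min at 37 °C, then the plate was read and percent inhibition calculated from raw counts.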

DNA topoisomerase 2-beta [20] = target: T1, DNA topoisomerase 2-beta (Homo sapiens, UniProt Q02880); assay: Inhibition of human topoisomerase IIB by sandwich ELISA
T1 sequence (Q02880 whole entry, the tested form may be a part): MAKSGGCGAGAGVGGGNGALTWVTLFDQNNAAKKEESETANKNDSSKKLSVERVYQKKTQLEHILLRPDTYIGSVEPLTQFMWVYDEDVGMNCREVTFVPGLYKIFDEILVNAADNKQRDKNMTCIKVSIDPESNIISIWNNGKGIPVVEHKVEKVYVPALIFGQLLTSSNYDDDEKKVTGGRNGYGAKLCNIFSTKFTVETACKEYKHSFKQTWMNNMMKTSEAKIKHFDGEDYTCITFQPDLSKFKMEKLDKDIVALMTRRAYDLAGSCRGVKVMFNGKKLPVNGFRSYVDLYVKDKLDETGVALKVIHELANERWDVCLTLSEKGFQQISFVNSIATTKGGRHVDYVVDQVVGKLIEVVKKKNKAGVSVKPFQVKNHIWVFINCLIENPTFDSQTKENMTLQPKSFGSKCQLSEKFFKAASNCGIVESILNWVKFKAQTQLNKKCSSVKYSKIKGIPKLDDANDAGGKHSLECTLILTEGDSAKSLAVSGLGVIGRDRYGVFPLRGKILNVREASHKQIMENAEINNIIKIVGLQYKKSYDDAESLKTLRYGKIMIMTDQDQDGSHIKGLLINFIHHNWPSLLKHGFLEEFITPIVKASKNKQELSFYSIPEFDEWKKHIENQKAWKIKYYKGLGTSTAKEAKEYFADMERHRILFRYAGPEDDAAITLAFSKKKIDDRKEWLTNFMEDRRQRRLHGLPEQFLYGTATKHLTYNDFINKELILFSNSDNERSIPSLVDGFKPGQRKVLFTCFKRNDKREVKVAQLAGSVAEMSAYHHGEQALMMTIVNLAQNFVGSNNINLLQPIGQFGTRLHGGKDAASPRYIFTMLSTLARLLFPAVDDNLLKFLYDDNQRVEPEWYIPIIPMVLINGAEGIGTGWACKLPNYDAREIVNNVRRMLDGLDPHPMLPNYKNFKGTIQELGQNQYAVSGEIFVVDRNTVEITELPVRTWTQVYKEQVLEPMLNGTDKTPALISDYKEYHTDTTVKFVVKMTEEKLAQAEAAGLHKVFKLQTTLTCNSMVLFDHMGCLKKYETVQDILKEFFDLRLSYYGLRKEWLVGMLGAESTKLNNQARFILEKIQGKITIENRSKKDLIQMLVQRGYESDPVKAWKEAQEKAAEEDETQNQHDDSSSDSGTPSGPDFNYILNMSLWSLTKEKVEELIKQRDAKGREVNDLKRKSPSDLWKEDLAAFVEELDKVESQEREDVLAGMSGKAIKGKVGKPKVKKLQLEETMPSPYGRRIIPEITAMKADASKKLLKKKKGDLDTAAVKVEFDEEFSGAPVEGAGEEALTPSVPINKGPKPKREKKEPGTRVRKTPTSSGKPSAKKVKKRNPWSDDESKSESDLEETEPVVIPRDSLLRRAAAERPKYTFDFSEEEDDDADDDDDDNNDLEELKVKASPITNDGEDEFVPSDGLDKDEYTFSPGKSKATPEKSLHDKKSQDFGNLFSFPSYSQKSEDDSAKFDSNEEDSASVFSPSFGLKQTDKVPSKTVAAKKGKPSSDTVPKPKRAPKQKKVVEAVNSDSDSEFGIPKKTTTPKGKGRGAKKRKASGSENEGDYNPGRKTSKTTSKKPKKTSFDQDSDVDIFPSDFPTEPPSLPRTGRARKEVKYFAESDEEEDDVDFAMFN

DNA topoisomerase 2-beta [21] = target: T1, DNA topoisomerase 2-beta; assay: Inhibition of human topoisomerase IIB-mediated DNA fragmentation
MDA-MB-468 [22] = assay: Cell cycle analysis in human MDA-MB-468 cells assessed as accumulation of cells at G0-G1 phase at 3.1 uM measured after 48 hrs by propidium iodide staining based flow cytometry (reference value: 84.43%); type: functional
Procedure, shortened: (§7)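 MDA-MB-468 cells, 2 x 10^5 per well in medium with 10% FBS, grown 24 h at 37 °C, 5% CO₂. Then exposed to 3.1 μM in 1% v/v DMSO for 48 h, washed in cold PBS and fixed in ice-cold 70% ethanol. Stained with PI for 15 min at 37 °C and read by flow cytometry.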

MDA-MB-468 [23] = assay: Cell cycle analysis in human MDA-MB-468 cells assessed as accumulation of cells at S phase at 3.1 uM measured after 48 hrs by propidium iodide staining based flow cytometry (reference value: 15.3%); type: functional; procedure, shortened: as §7
MDA-MB-468 [24] = assay: Cell cycle analysis in human MDA-MB-468 cells assessed as accumulation of cells at G2-M phase at 3.1 uM measured after 48 hrs by propidium iodide staining based flow cytometry (reference value: 0.27%); type: functional; procedure, shortened: as §7
Tubulin (Homo sapiens) = Tubulin (Homo sapiens) (UniProt P68371+Q9H4B7+P0DPH7+P68366+Q13509+Q71U36+P04350+Q3ZCM7+P07437+P68363+Q9BQE3+Q6PEY2+Q13885+Q9BVA1+Q9BUF5); assay: as §5; type: protein-complex assay; procedure, shortened: as §6
[25] = as §1; type: functional, HNO 97 cell line; conditions: HNO 97, 48 h, pooled result: one value given for 15 cell lines, strains, targets or settings, read-out: GI; procedure, shortened: as §2

For `Cc1nnc(S)n(N2C(=O)c3c(Br)c(Br)c(Br)c(Br)c3C2=O)c1=O`, the “growth inhibition (GI)” value (HNO 97 cell line) was “Active”, the “growth inhibition (GI)” value (HN) was “Active” and the “growth inhibition (GI)” value (MCF7) was “Active”. For the same compound, the “growth inhibition (GI)” value (MDA-MB-468 [1]) was “Active”, the “growth inhibition (GI)” value (Caco-2) was “Active” and the “growth inhibition (GI)” value (HCT-116) was “Active”. For the same compound, the “growth inhibition (GI)” value (HEp-2) was “Active”, the “growth inhibition (GI)” value (HepG2) was “Active” and the “growth inhibition (GI)” value (A-431 [2]) was “Active”. The “growth inhibition (GI)” value (A-375) was “Active”, the “growth inhibition (GI)” value (NCI-H1299) was “Active” and the “growth inhibition (GI)” value (A549) was “Active”. For the same compound, the “growth inhibition (GI)” value (PC-3 [3]) was “Active”, the “growth inhibition (GI)” value (FaDu [4]) was “Active” and the “growth inhibition (GI)” value (HeLa [5]) was “Active”. The IC50 (MDA-MB-468 [6]) was 6.7 µg/mL (≈ 11.1 µM), the “growth inhibition (GI)” value (FaDu [7]) was “Active” and the “growth inhibition (GI)” value (A-431 [8]) was “Active”. For the same compound, the “growth inhibition (GI)” value (PC-3 [9]) was “Active”, the “growth inhibition (GI)” value (HeLa [10]) was “Active” and the “fold change (FC)” value (MDA-MB-468 [11]) was 3.42. For the same compound, the “fold change (FC)” value (MDA-MB-468 [12]) was 2.44, the “fold change (FC)” value (MDA-MB-468 [13]) was 2.33 and the “fold change (FC)” value (MDA-MB-468 [14]) was 3.72. The “fold change (FC)” value (MDA-MB-468 [15]) was 2.44, the “fold change (FC)” value (MDA-MB-468 [16]) was 3.61 and the “fold change (FC)” value (MDA-MB-468 [17]) was 1.9. The “fold change (FC)” value (MDA-MB-468 [18]) was 2.29, the “fold change (FC)” value (MDA-MB-468 [19]) was 1.81 and the pIC50 (Tubulin) was 5.50. The pIC50 (DNA topoisomerase 2-beta [20]) was 4.58, the inhibition (DNA topoisomerase 2-beta [21]) was “Active” and the Activity (MDA-MB-468 [22]) was 88.67%. For the same compound, the Activity (MDA-MB-468 [23]) was 9.04% and the Activity (MDA-MB-468 [24]) was 2.29%.
For `O=C1c2c(Br)c(Br)c(Br)c(Br)c2C(=O)N1c1nnn[nH]1`, the “growth inhibition (GI)” value (HNO 97 cell line) was “Active”, the “growth inhibition (GI)” value (HN) was “Active” and the “growth inhibition (GI)” value (MCF7) was “Active”. The “growth inhibition (GI)” value (MDA-MB-468 [1]) was “Active”, the “growth inhibition (GI)” value (Caco-2) was “Active” and the “growth inhibition (GI)” value (HCT-116) was “Active”. For the same compound, the “growth inhibition (GI)” value (HEp-2) was “Active”, the “growth inhibition (GI)” value (HepG2) was “Active” and the “growth inhibition (GI)” value (A-431 [2]) was “Active”. The “growth inhibition (GI)” value (A-375) was “Active”, the “growth inhibition (GI)” value (NCI-H1299) was “Active” and the “growth inhibition (GI)” value (A549) was “Active”. The “growth inhibition (GI)” value (PC-3 [3]) was “Active”, the “growth inhibition (GI)” value (FaDu [4]) was “Active” and the “growth inhibition (GI)” value (HeLa [5]) was “Active”. For the same compound, the inhibition (Tubulin (Homo sapiens)) was “Active”, the inhibition (DNA topoisomerase 2-beta [20]) was “Active” and the inhibition (DNA topoisomerase 2-beta [21]) was “Active”.
For `O=C(O)[C@H](Cc1c[nH]c2ccccc12)N1C(=O)c2c(Br)c(Br)c(Br)c(Br)c2C1=O`, the inhibition of growth at 100 µg/mL [25] was 75.1%, the inhibition (DNA topoisomerase 2-beta [20]) was “Active; Weak Inhibition Observed” and the inhibition (DNA topoisomerase 2-beta [21]) was “Active”.
